Platelet DG rel = inhibitors of platelet dense granule secretion, primary screen, cell-based, MLPCN, human platelets; inhibition, %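 (compounds screened at 7.5 µM in platelet-rich plasma)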; 300,000 tested, 0.22% active; AID 1663, 2009; human platelet-rich plasma, SFLLRN dense granule ATP release, luminescence;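 active = mean replicate score, as percent of positive control, at or above 50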
SENP1 FRET inh = human SENP1 catalytic domain inhibitors, primary screen, biochemical, FRET, uHTS; AID 624204, 2012; Sentrin-specific protease 1 (Homo sapiens), Q9P0U3; recombinant SENP1 catalytic domain, CyPet-SUMO1-YPet FRET cleavage; 360,000 tested, 0.21% active; inhibition, % at 10 µM;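 active = inhibition at least 30% at 10 µM, raw YFP signal under a set limit, fluorescence ratio 0.5 to 1.5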;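 also: 0% = enzyme with DMSO and 100% = no enzyme wells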
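material = recombinant human SENP1 catalytic domain, His6-tagged | quantity = 20 pM enzyme | reagent = 25 nM SUMO1 FRET substrate | compound dosing = 10 µM single point, 0.5% DMSO | timing = 50 min enzyme reaction, room temperature, light-protected | detection = FRET, CFP and YFP emission | control set = no-enzyme low, enzyme-DMSO high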
SENP8 block-1 = human SENP8 protease inhibitors, primary screen, biochemical, fluorescence, Nedd8 protein substrate, uHTS | recombinant SENP8 | inhibition, % at 20 µM | 360,000 tested, 0.64% active | AID 602440, 2012; in the data active = inhibition mostly above about 40%, no sharp cut-off; inactive = mostly below about 27%
Target sequence (Q96LD8 whole entry, looked up): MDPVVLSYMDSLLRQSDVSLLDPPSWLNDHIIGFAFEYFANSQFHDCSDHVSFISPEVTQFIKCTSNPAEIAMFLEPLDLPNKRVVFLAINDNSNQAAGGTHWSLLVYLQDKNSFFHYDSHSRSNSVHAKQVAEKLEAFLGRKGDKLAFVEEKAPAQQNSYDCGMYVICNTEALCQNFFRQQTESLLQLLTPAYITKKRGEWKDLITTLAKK
SENP6 inh = SENP6 protease inhibitors, primary screen, biochemical, luminescence, uHTS. Sentrin-specific protease 6 (Homo sapiens), Q9GZR1. Recombinant SENP6 catalytic domain, aminoluciferin luminescence. inhibition, % at 10 µM. 330,000 tested, 1.8% active. AID 2599, 2010;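 active = inhibition above about 50% at the single tested dose, limit read from the data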;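 also: plate controls were DMSO wells with enzyme for no effect and DMSO wells lacking enzyme for full effect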
SENP8 block-2 = SENP8 protease inhibitors, primary screen, biochemical, luminescence. Sentrin-specific protease 8 (Homo sapiens), Q96LD8. purified SENP8, Z-RLRGG-aminoluciferin cleavage. inhibition, % at 10 µM. 330,000 tested, 1.2% active; in the data active = inhibition above about 50%
SENP7 inh = SENP7 protease inhibitors, primary screen, biochemical, luminescence, uHTS | Sentrin-specific protease 7 (Homo sapiens), Q9BQF6 | recombinant SENP7, Z-RLRGG-aminoluciferin luminescence, 40 min | inhibition, % at 5 µM | 330,000 tested, 1.5% active | AID 434973, 2010;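 active = inhibition above about 50% at the single test dose, limit read from the data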;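 also: plate controls were DMSO with enzyme for no effect and no enzyme buffer wells for full effect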
Target sequence (Q9BQF6 706-1050 limits assumed): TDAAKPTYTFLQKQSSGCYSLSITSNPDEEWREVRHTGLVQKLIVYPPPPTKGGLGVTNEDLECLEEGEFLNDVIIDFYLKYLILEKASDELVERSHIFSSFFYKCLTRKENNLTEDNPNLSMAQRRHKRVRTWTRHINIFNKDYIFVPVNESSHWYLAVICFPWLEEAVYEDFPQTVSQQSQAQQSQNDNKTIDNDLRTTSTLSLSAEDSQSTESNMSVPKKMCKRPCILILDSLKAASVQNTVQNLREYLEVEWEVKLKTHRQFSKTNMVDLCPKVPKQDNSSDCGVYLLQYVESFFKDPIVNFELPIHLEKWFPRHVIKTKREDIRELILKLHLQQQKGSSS
* hit, by the source's call; x = not tested or not shown; ! = not active in a repeat. An excerpt weighted towards active compounds, which were near 2.6% of everything screened.

SMILES	Platelet DG rel	SENP1 FRET inh	SENP8 block-1	SENP6 inh	SENP8 block-2	SENP7 inh
CCOc1ccc(S(=O)(=O)N2CCC(C(=O)N3CCCC3)CC2)cc1C	-5	-1	2	-8	-4	1
Oc1cccc2ccc(/C=C/c3cccs3)nc12	5	0	-54	96*	88*	95*
O=C(Nc1ccccc1)c1cn2ccccc2n1	42	3	28	90*	82*	91*
CC(C)c1ccc(/C=C/c2ccc(=O)n(C)n2)cc1	10	2	-374	84*	69*	84*
Fc1ccc(-c2nc(-c3cccs3)no2)cc1	5	1	15	95*	86*	94*
CCN(C(=S)Nc1cc(S(=O)(=O)N2CCOCC2)ccc1Cl)c1cccc2ccccc12	3	-13	-388	77*	58*	39
COc1ccc(C(CNC(=O)C(C)Oc2ccc(Br)cc2)N2CCCC2)cc1 (stereo not drawn)	16	-6	-193	2	11	5
CCOc1ccc2nc(NC(=O)Nc3ccccc3)sc2c1	0	-1	11	-3	-7	36
CC(=O)c1c(C)[nH]c(C(=O)OCC(=O)N(CC(C)C)C2CCS(=O)(=O)C2)c1C (stereo not drawn)	x	1	14	-1	1	1
NS(=O)(=O)c1ccc(Nc2nc(-c3ccc(O)cc3O)cs2)cc1	11	-1	4	-2	4	7
CC1=NN(c2ccccc2)C(=O)C1N=Nc1ccc(N)cc1 (stereo not drawn)	8	10	61*	6	11	11
Cc1ccc(S(=O)(=O)N(Cc2ccc([N+](=O)[O-])cc2)C(=O)N2CCN(C)CC2)cc1	-1	0	26	4	-11	-9
COC(=O)[C@@]1(C(C)C)N=C(c2cc(OC)c(OC)c(OC)c2)[C@]2(O1)C(=O)N(C)c1ccccc12	x	1	6	x	x	x
O=C(NC(=Nc1nc2ccccc2o1)NC(=O)c1ccccc1)c1ccccc1	3	-1	-351	-2	-2	-2
O=C(Nc1ccccn1)c1ccc(C(=O)Nc2ccccn2)cc1	11	-1	8	13	-10	4
COC(=O)c1c(NC(=O)C2CC(=O)NN2Cc2ccccc2)sc(C)c1C (stereo not drawn)	60*	0	-52	-11	0	6
O=S(=O)(c1c(F)cccc1F)N(CCc1ccc(F)cc1)C[C@@H](O)COCc1ccccc1	x	1	10	x	x	x
COc1n[nH]c(C(=O)Nc2nc3ccccc3s2)c1[N+](=O)[O-]	4	0	16	96*	91*	92*
O=C(OCC(=O)c1ccc[nH]1)c1ccc(S(=O)(=O)C(F)F)cc1	x	1	9	x	x	x
C=CCN1C(=O)/C(=C2/Sc3ccccc3N2C)SC1=Nc1c(C)n[nH]c1C	53*	-4	34	-33	-1	-17
CCOc1cc(N2CCOCC2)c(OCC)cc1NC(=O)c1ccc(S(=O)(=O)N2CC(C)OC(C)C2)cc1 (stereo not drawn)	x	-2	10	x	x	x
Cc1cc(C)n(C)c(=O)c1C#N	0	2	-22	-6	5	11
COc1cc(NC(=S)N2CCN(C/C=C/c3ccccc3)CC2)cc(OC)c1	57*	1	0	-26	-1	-6
CCNc1nc(NC#N)nc(SCC(=O)OCC)n1	55*	2	34	-5	-6	-12
O=C1Nc2ccccc2N2CCCC12 (stereo not drawn)	-4	x	x	68*	24	13
SMILES	Platelet DG rel	SENP1 FRET inh	SENP8 block-1	SENP6 inh	SENP8 block-2	SENP7 inh
O=C1NC[C@@H](CCCCN2C[C@H](Cc3ccc(O)cc3)N(CCc3ccccc3)C(=O)C2=O)N(CCc2ccc(O)cc2)C1=O	x	1	13	x	x	x
O=C(CCN1C(=O)c2ccccc2C1=O)Nc1ccc(-c2nc3ccccc3s2)cc1	9	2	-436	-9	-1	-12
C[C@@H]1Cc2c(O)c(O)cc(O)c2C(=O)O1	-1	-4	44*	-2	3	1
Cc1ccsc1/C=N/NC(=O)CO	-3	-1	0	-2	-5	-2
CCOC(=O)CCSc1nc(C)cc(C(F)(F)F)c1C#N	13	76*	-28	-5	-5	-13
CCCCNC(=O)c1sc(=S)n2c1[nH]c(=O)c1ccc(C(=O)NCCc3ccc(OC)c(OC)c3)cc12	18	45*	7	9	4	3
O=C1Nc2ccccc2/C1=N\N=C\c1ccc(O)c(O)c1	2	4	57*	-11	-14	-13
O=C(Nc1cccc2nsnc12)c1cc2c(cc1Cl)Sc1nccn1S2(=O)=O	x	-12	-453	x	x	x
Cc1ccc(C(=O)Nc2ncc(Cc3ccc(F)cc3)s2)o1	3	-2	-5	42	4	36
COc1ccccc1C(=O)Nc1c[nH]c(=O)[nH]c1=O	96*	0	19	0	-3	-11
COc1cccc2sc(Nc3nnc(-c4ccccc4Cl)o3)nc12	11	-51	-410	22	18	0
Cc1[nH]c(=O)c(C#N)c(C)c1CSc1ncccn1	50*	-2	-72	-4	0	0
CCOc1ccc(NC(=O)CCc2c(C)nn(-c3ccc(N4CCCCC4)nn3)c2C)cc1	8	0	-10	9	4	-6
COc1ccc(/C=C2/C(=O)N(c3ccccc3)N=C2C)cc1Br	10	4	46*	-3	-2	22
Cc1ccc(C(NC(=O)C(C)C)c2cc([N+](=O)[O-])c3cccnc3c2O)cc1 (stereo not drawn)	17	-4	55*	2	1	-5
Cc1ccc(S(=O)(=O)N[C@H](C(=O)N2CCC(C(=O)N[C@@H](CC(=O)O)C(=O)O)CC2)C(C)C)cc1	-1	1	13	-6	-3	-4
O=C(c1ccc2c(c1)OCO2)C1CCCN(Cc2c(F)ccc(F)c2F)C1 (stereo not drawn)	3	1	14	2	-8	-4
O=C1c2ccccc2C(=O)c2c(/C=C/N3CCCCC3)ccnc21	x	8	64*	x	x	x
COc1cc2oc(=O)cc(-c3ccc(-c4ccc(CO)cc4)cc3)c2c(OC)c1OC	x	2	-39	x	x	-12
CN(C)c1ccc2nc3c(=O)[nH]c(=O)nc-3n(CC(O)C(O)C(O)CO)c2c1 (stereo not drawn)	6	60*	21	19	15	11
Cc1ccc(N=Nc2c(=O)[nH]n3c(C)cc(C)nc23)cc1	5	5	49*	-15	-10	-10
COc1ccc(/C=C/C(=O)OCC(=O)N2CCCCCC2)c(OC)c1	x	-1	-49	-7	3	5
COc1ccc(-c2coc3c(C(=O)Nc4cccnc4)cccc23)c(C)c1	x	1	-6	x	x	x
c1ccc2sc(SCc3ccc(-c4nnco4)cc3)nc2c1	6	-1	-9	96*	89*	89*
CCN(CC)c1ccc(/C=C(\C#N)C(N)=O)cc1	x	-38	-62	x	x	x
